This is a sample that favours compounds with a hit; in the whole collection about 1.8% have one here.
NTR1 ag: NTR1 (human) agonism; AID 493036; NTR1-U2OS beta-arrestin-GFP spot imaging, agonist mode; 330,000 tested, 0.17% active; activation, % at 20 µM;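 active means activation at or above 40% of the spot to cytoplasm intensity ratio, with at least 20 cells analyzed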;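 further: 0% = DMSO without peptide and 100% = 100 nM NTR1 peptide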
Target sequence (P30989 whole entry, looked up): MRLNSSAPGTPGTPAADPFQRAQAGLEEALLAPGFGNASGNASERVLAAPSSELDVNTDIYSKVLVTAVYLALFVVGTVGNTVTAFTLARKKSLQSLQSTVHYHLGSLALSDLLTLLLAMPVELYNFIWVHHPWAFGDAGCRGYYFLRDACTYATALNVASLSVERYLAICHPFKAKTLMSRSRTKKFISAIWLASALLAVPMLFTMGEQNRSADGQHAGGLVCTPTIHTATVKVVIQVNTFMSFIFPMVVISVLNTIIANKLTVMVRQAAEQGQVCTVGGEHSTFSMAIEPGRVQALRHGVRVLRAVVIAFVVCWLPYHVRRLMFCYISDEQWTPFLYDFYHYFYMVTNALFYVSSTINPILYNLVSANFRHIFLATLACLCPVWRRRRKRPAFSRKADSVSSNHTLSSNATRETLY
MC4R antagonist: human MC4R antagonism in cAMP assay; P32245; MC4R-expressing cells, MTII-stimulated cAMP, LANCE TR-FRET; inhibition, % at 6.5 µM; 360,000 tested, 0.48% active; AID 540295;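 active means inhibition above its plate's cutoff, the mean of tested wells on that plate plus 3 SD, cut at about 29% in these data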;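 further: 0% = Melanotan II alone and 100% = Melanotan II plus saturating MCL0020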
Target sequence (P32245 whole entry, looked up): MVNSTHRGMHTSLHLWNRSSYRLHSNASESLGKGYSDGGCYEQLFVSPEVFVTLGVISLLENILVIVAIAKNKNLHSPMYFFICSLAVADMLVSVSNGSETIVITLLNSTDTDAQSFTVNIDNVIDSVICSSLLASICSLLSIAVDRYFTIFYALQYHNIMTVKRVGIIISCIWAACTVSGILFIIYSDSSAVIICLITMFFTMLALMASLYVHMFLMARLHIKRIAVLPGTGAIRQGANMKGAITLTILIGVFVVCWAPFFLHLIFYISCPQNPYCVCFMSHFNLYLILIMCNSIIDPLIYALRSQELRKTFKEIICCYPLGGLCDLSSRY
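system = U2OS cells with stable human MC4R expression | also added = Melanotan II challenge after compound preincubation | dosing = one concentration, 6.5 µM nominal | incubation = compound 30 min, challenge 1 h, detection 1 h | measured by = TR-FRET with Eu-cAMP and labeled anti-cAMP, 671 nm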
AI-2 QS mod: Vibrio harveyi AI-2 quorum sensing modulation; Vibrio harveyi JMH597 AI-2 luminescence/OD600 ratio, 9 h; active compounds read low; strain lacks LuxN and CqsS sensors; 0 = neutral-control median; activity change, % at 7.5 µM; 300,000 tested, 0.4% active; in the data active means activity change below about -75%, passing the limit was not always enough;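 further: luminescence divided by OD600 gain over 9 h not by final OD600 alone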
MC4R ag barr: agonists of human melanocortin 4 receptor (MC4R) beta-arrestin; activation, % at 8.9 µM; 360,000 tested, 0.98% active; U2OS MC4R beta-arrestin complementation, luminescence; percent of melanotan II response, DMSO zero; P32245;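 active means activation above a per-plate cutoff, the mean activation of sample wells on that plate plus 3 SD, cut at about 8% in these data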
NTR1 ag confirm: NTR1 (human) agonism, confirmed | shares compounds with NTR1 ag | NTR1-U2OS beta-arrestin-GFP translocation imaging | activation, % at 20 µM | 480 tested, 38% active | AID 504550;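 active means mean activation at 20 µM of at least 40%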;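 further: 0% = DMSO without peptide and 100% = 100 nM NTR1 peptide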
U2OS cAMP counter: nonselective cAMP signaling inhibitor, MC4R antagonist counter-screen; shares compounds with MC4R antagonist; parental U2OS, forskolin cAMP, LANCE TR-FRET; inhibition, % at 6.5 µM; 1,600 tested, 26% active; AID 602193;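 active means mean inhibition over triplicates above the low-control well mean plus 3 SD, set per campaign, cut at about 13% in these data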;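 further: signal is single emission at 671 nm which falls as cellular cAMP rises; 0% = forskolin-stimulated wells and 100% = buffer without forskolin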
MC4R cAMP antag: human MC4R cAMP antagonism confirmation. 1,600 tested, 27% active. AID 602195. MC4R-expressing cells, MTII-stimulated cAMP, TR-FRET. inhibition, % at 6.5 µM. shares compounds with MC4R antagonist; in the data active means inhibition above about 29%;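 further: 0% = agonist stimulated wells alone and 100% = agonist stimulated wells plus saturating reference antagonist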
MC4R barr ag: human MC4R beta-arrestin agonism confirmation; shares compounds with MC4R ag barr; U2OS MC4R beta-arrestin recruitment, luminescence; scaled DMSO 0%, Melanotan II 100%; activation, % at 8.9 µM; 2,400 tested, 31% active; AID 602192;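 active means mean activation across replicates above the hit cutoff set in the earlier primary screen, cut at about 8% in these data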
MOR-DOR barr ag: counter-screen for MC4R agonists: agonists of mu-delta opioid heterodimer. shares compounds with MC4R ag barr. U2OS PathHunter beta-arrestin, beta-gal luminescence; percent of deltorphin B response, DMSO zero. activation, % at 9.2 µM. 2,400 tested, 5.8% active. AID 602194;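 active means mean activation across replicates exceeds the hit threshold derived in the earlier primary screen, cut at about 18% in these data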;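 further: 100% = deltorphin B at 0.9 µM final and 0% = DMSO alone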
Active calls of the source: *; . = not tested or not shown.

SMILES | NTR1 ag | MC4R antagonist | AI-2 QS mod | MC4R ag barr | NTR1 ag confirm | others
Nc1ccn(CC(=O)NCc2ccc3[nH]ccc3c2)c(=O)n1 | 0.6 | -1.3 | . | -1.5 | .
COc1cccc(C(=O)c2cc3cc(Cl)ccc3[nH]2)c1 | 6.1 | 6.8 | -28.0 | 7.8 | .
CC(C)S(=O)(=O)c1csc(NC(=O)Nc2cccc([N+](=O)[O-])c2)c1Cl | 50.4* | 1.6 | 14.7 | -1.5 | 10.6
Nc1c(C(=O)Nc2ccc(S(=O)(=O)N3CCCC3)cc2)sc2nc3ccc(OC(F)(F)F)cc3cc12 | 87.2* | 16.4 | 19.0 | 14.3* | 21.8 | MC4R barr ag=12.5*;MOR-DOR barr ag=14.0
O=C(N/N=C/c1c[nH]c2ccccc12)C1CC1(c1ccccc1)c1ccccc1 (stereo not given) | 54.2* | 12.6 | 46.7 | 19.5* | 40.7* | MC4R barr ag=16.5*;MOR-DOR barr ag=7.6
CC(/C=C/c1ccco1)=N/NC(=O)CNc1ccccc1C | -0.9 | -3.8 | 5.0 | 1.2 | .
O=C1CN(C(=O)COC(=O)c2cc(Cl)ccc2[N+](=O)[O-])c2ccccc2N1 | . | 1.1 | . | 0.5 | .
O=C1CC(N(CCc2ccccc2)C(=S)Nc2ccccc2)C(=O)N1c1ccc(Br)cc1 (stereo not given) | 60.2* | 19.2 | 23.9 | -0.2 | 23.3
CCCC1=[N+](CC(=O)c2ccc(Br)cc2)CCn2cccc21 | 0.1 | 11.1 | 11.7 | 3.0 | .
CN(C(=O)COc1ccccc1C(=O)NCCOc1ccccc1)c1ccccc1 | 106.8* | 27.2 | 14.5 | 3.5 | 62.7*
COc1ccc(OC)c2sc(N(CCN(C)C)C(=O)/C=C/c3cccs3)nc12 | 16.1 | 2.3 | 19.3 | 0.3 | .
COc1cc([N+](=O)[O-])cc(/C=N/NC(=O)c2cncc(Br)c2)c1O | 0.7 | 7.2 | -35.9 | -1.9 | .
CCOc1ccc(Br)cc1S(=O)(=O)Nc1ccccc1N1CCOCC1 | 49.4* | 2.2 | 2.2 | 1.3 | 54.5*
FC(F)(F)c1cccc(N2CCN(C(=S)NC3CCCCC3)CC2)c1 | 3.0 | 0.7 | -1.1 | -0.3 | .
O=C(Oc1ccc(Br)cc1C(=O)/C=C/c1ccccc1F)c1ccco1 | 54.7* | -2.8 | -10.3 | -1.4 | 40.3*
O=C(Nc1ccc(S(=O)(=O)N2CCCCC2)cc1)C1CCCO1 (stereo not given) | 1.7 | 13.7 | 16.4 | -1.3 | .
CO/N=C(\c1nonc1N)N1CCN(c2ccc(Cl)cc2[N+](=O)[O-])CC1 | 57.6* | -0.2 | 17.8 | -0.8 | 36.1
O=C(Nc1ccc(Cl)cc1)[C@@H]1[C@@H]2C(=O)N(c3ccc4ccccc4c3)C(=O)[C@@H]2[C@H]2C=CC=NN21 | 1.6 | 11.5 | 15.1 | 0.4 | .
Cc1ccc(C(=O)NCc2ccc3c(c2)OCO3)c(Cl)c1 | . | 3.2 | . | -1.3 | .
O=C(O)c1cccnc1C(=O)N1CCc2c([nH]c3ccccc23)C1C(F)(F)F (stereo not given) | -1.3 | 9.2 | 13.1 | 5.5 | .
CC1=NNC(=O)/C1=C\c1cn(-c2ccccc2)nc1-c1ccc(Cl)cc1 | 101.2* | 31.2* | 2.5 | 17.2* | 78.1* | U2OS cAMP counter=2.0;MC4R cAMP antag=13.6;MC4R barr ag=33.5*;MOR-DOR barr ag=5.6
C[C@@H]1CN([C@H](C)CO)C(=O)Cc2cc(NS(=O)(=O)c3cn(C)cn3)ccc2O[C@H]1CN(C)S(=O)(=O)c1ccc(Cl)cc1 | 0.9 | 6.7 | . | 0.9 | .
CCCCNc1c(-c2ccc(OC)c(Sc3ccc(OC)cc3)c2)nc2ccccn12 | 55.8* | 46.2* | 20.9 | 5.5 | 71.0* | U2OS cAMP counter=6.8;MC4R cAMP antag=28.0
Cc1ccc2nc(-c3ccc(NC(=O)C(C)Sc4nncs4)cc3)sc2c1 (stereo not given) | 48.6* | 43.1* | 13.6 | 3.3 | 32.1 | U2OS cAMP counter=1.9;MC4R cAMP antag=18.3
O=C(Cn1nc(CNc2ccc(Cl)cc2)[n+]2c1CCCCC2)c1ccccc1 | 1.1 | 12.6 | 14.8 | -0.8 | .
SMILES | NTR1 ag | MC4R antagonist | AI-2 QS mod | MC4R ag barr | NTR1 ag confirm | others
COC(=O)COc1ccc(NC(=O)Cn2nc(-c3ccccc3)c3ccccc3c2=O)cc1 | 60.7* | 29.1* | 25.0 | 0.1 | 14.8 | U2OS cAMP counter=18.7*;MC4R cAMP antag=37.8*
CC(C)(C)OC(=O)[C@H](Cc1ccccc1)NC(=O)c1nc[nH]c1C(=O)NC1CCN(C(=O)OC(C)(C)C)CC1 | 44.9* | 37.2* | 41.3 | 4.9 | 28.2 | U2OS cAMP counter=7.3;MC4R cAMP antag=4.9
COc1ccc(CCn2c(C)cc(C(=O)CN3C(=O)C(=O)N(C4CCCC4)C3=O)c2C)cc1OC | 0.9 | 6.3 | . | -2.2 | .
O=C(NCCc1ccccc1)C(c1cccs1)N(C(=O)CCl)c1ccc(Cl)cc1 (stereo not given) | 69.7* | 30.5* | 23.1 | 34.5* | 61.2* | U2OS cAMP counter=-33.7;MC4R cAMP antag=30.8*
COc1ccc(Cn2c(O)c(C=Nc3ccc(O)cc3)c3ccccc3c2=O)cc1 | 34.0 | 21.0 | -0.6 | -1.1 | .
CCN(CC)CCNc1nc(C(F)(F)F)nc2c1nnn2Cc1ccccc1 | -0.2 | -0.9 | -1.2 | 1.1 | .
NS(=O)(=O)c1ccc(N2N=C(c3ccc(Br)cc3)CC2c2ccc(F)cc2)cc1 (stereo not given) | 42.0* | 9.9 | 39.4 | 2.5 | 42.3*
O=C(c1ccc(Br)cc1)C(CN1CCOCC1)c1ccccc1 (stereo not given) | 59.7* | 41.0* | 47.8 | 1.5 | 71.0* | U2OS cAMP counter=8.6;MC4R cAMP antag=22.0
CCc1ccc2c(c1)/C(=C/C(=O)c1cccs1)C(=O)N2 | 41.6* | -0.4 | 31.6 | -2.5 | 56.9*
O=C(NC1=NCCS1)c1ccccc1 | 0.2 | 13.9 | 20.9 | 0.6 | .
Nc1ccccc1C#CC(=O)c1ccccc1 | 71.2* | 54.0* | -90.4* | -1.4 | 82.7* | U2OS cAMP counter=25.9*;MC4R cAMP antag=52.1*
CCNC(=O)c1c(NC(=O)C2COc3ccccc3O2)sc2c1CCCC2 (stereo not given) | 3.8 | 0.0 | 5.2 | 2.9 | .
O=S(=O)(NCC(Nc1ccccc1)c1ccccc1)c1ccc(Cl)cc1 (stereo not given) | 43.9* | 14.1 | 16.5 | 4.2 | 7.5
CCc1ccc(C(O)c2ncc(-c3ccccc3C(F)(F)F)[nH]2)cc1 (stereo not given) | . | 3.2 | . | 1.4 | .
Cc1sc2nc(CSC(C)C(=O)Nc3cc(S(C)(=O)=O)ccc3Cl)[nH]c(=O)c2c1C (stereo not given) | -0.5 | 20.3 | 5.7 | -0.6 | .
CCCOc1ccc(C(=O)c2ccccc2C(=O)OC2CCOC2=O)cc1OCCC (stereo not given) | 44.5* | 30.5* | . | -1.3 | 46.5* | U2OS cAMP counter=12.4;MC4R cAMP antag=25.4

Bioassay records as filed in PubChem BioAssay.
